Measurements as given in ChEMBL document CHEMBL4251543, “Identification of potent tricyclic prodrug S1P1 receptor modulators” (Medchemcomm, 2017).

Assays:
Rattus norvegicus [1] = assay: Immunosuppressive activity in Lewis rat assessed as reduction in blood lymphocytes count at 2 mg/kg, po after 4 hrs relative to control; format: functional; parameters: scale not given: the % may be the effect or the level left
How it was run: (§1)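 Oral dosing in Lewis rats, with PEG300 as vehicle, given as solution or suspension adjusted for free test article if salt forms are used. Blood sampled at several time points. Lymphocytes counted on a hematology analyzer. Result is the reduction in circulating lymphocyte percentage versus the vehicle group at each time, averaged per group (n = 2).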

[2] = Prodrug conversion in Lewis rat blood assessed as parent compound levels at 2 mg/kg, po after 4 hrs; format: ADME, organism-based; conditions: in vivo, read-out: Drug metabolism
[3] = Prodrug conversion in Lewis rat blood assessed as formation phosphate metabolite at 2 mg/kg, po after 4 hrs; format: ADME, organism-based; conditions: in vivo
Rattus norvegicus [4] = assay: Immunosuppressive activity in Lewis rat assessed as reduction in blood lymphocytes count at 2 mg/kg, po after 24 hrs relative to control; format: functional; parameters: scale not given: the % may be the effect or the level left; how it was run: as §1
[5] = Prodrug conversion in Lewis rat blood assessed as parent compound levels at 2 mg/kg, po after 24 hrs; format: ADME, organism-based; conditions: in vivo, read-out: Drug metabolism
[6] = Prodrug conversion in Lewis rat blood assessed as formation phosphate metabolite at 2 mg/kg, po after 24 hrs; format: ADME, organism-based; conditions: in vivo
Rattus norvegicus [7] = assay: Immunosuppressive activity in Lewis rat assessed as reduction in blood lymphocytes count at 2 mg/kg, po after 48 hrs relative to control; format: functional; parameters: scale not given: the % may be the effect or the level left; how it was run: as §1
[8] = Prodrug conversion in Lewis rat blood assessed as parent compound levels at 2 mg/kg, po after 48 hrs; format: ADME, organism-based; conditions: in vivo, read-out: Drug metabolism
[9] = Prodrug conversion in Lewis rat blood assessed as formation phosphate metabolite at 2 mg/kg, po after 48 hrs; format: ADME, organism-based; conditions: in vivo
[10] = Half life in Lewis rat at 2 mg/kg, po after 72 hrs; format: ADME, organism-based; conditions: in vivo
Mus musculus = species on record: Mus musculus; assay: Pulmonary toxicity in mouse assessed as increase in BAL protein levels at 20 times ED50 relative to control; format: organism-based; conditions: in vivo
Rattus norvegicus [11] = assay: Immunosuppressive activity in po dosed Lewis rat assessed as reduction in blood lymphocytes after 24 hrs; format: functional; how it was run: as §1
[12] = Half life in rat; format: ADME, organism-based; conditions: in vivo

Row | concentration [2] [nM] | Drug metabolism [3] [nM] | concentration [5] [nM] | Drug metabolism [6] [nM] | concentration [8] [nM] | Drug metabolism [9] [nM] | half-life [10] [h] | half-life [12] [h] | SMILES | Activity (Rattus norvegicus [1]) [%] | Activity (Rattus norvegicus [4]) [%] | Activity (Rattus norvegicus [7]) [%] | fold change (FC) (Mus musculus) | ED50 (Rattus norvegicus [11]) [mg/kg]
1 | 200 | 120 | 140 | 58 | 27 | 18 | 20 | – | CCCCOCCOc1nc2c(s1)-c1ccc([C@H]3CC[C@](N)(CO)C3)cc1CC2 | 79 | 87 | 82 | 5 | 0.25
2 | – | – | – | – | – | – | – | 162 | CCCCCC[C@@H]1CCc2cc([C@H]3CC[C@](N)(CO)C3)ccc2C1 [BMS-986104] | – | – | – | – | –
